Hits are enriched below; roughly 3.7% of the tested compounds scored in any of these assays.
Kir21 inh: Kir2.1 (mouse) channel inhibition. B-score at 10 µM. P35561. HEK293-Kir2.1, FluxOR thallium flux fluorescence; stronger effect = lower value. actives 0.85% (n = 310,000);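 active = fluorescence ratio B-score at or below minus 3 SD of library scores, with starting-brightness B-score within 2 SD, cut at about -4.2 in these data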;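 note: channel flux triggered by added potassium and thallium sulfate stimulus; B-score of peak minus minimum fluorescence over baseline after thallium stimulus; more negative B-score means stronger Kir2.1 block with less thallium influx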
KCNK9 inh: blocks the human KCNK9 two-pore domain potassium channel; Q9NPC2; HEK293 KCNK9, FluxOR thallium flux fluorescence; stronger effect = lower value; B-score at 10 µM; actives 1.2% (n = 310,000);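 active = ratio B-score over 3 SD below the library mean, with starting fluorescence within 5 SD of its mean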;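 note: negative B-score means less thallium flux so channel inhibition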
KCNQ1 inh: human KCNQ1 channel inhibition. actives 1.3% (n = 310,000). B-score at 10 µM. AID 2642. CHO-K1 KCNQ1, FluxOR thallium flux fluorescence; stronger effect = higher value. P51787;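 active = compounds whose thallium flux B-score, printed positive for inhibition, exceeds three library SD while starting fluorescence stays within three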;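 note: channel opened by potassium depolarization with thallium stimulus after 20 min compound exposure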
KCNQ1 act: potentiates or activates the human KCNQ1 potassium channel. P51787. CHO-K1 KCNQ1, thallium flux FluxOR fluorescence; stronger effect = higher value. B-score at 10 µM. actives 0.35% (n = 310,000). AID 2648;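 active = fluorescence ratio B-score, a plate-corrected score, at least three library SD, with initial intensity B-score within 5 SD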
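Assay system: CHO-K1 cells stably expressing KCNQ1; Medium: assay buffer with matched DMSO; Also added: K+/Tl+ depolarizing stimulus; Dosing: single dose; Timing: dye 90 min, compound 20 min, room temperature; Measured by: kinetic FluxOR thallium fluorescence, 10-s 1-Hz baseline, 110-s post-stimulus read; Read-out: peak-minus-minimum fluorescence over initial fluorescence, negative-control normalized, B-scored.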
hERG protect: hERG (human) protection from proarrhythmic block; Q12809; CHO-hERG, FluxOR thallium flux, dofetilide IC70 present; activation (rescue from dofetilide block), less the hit threshold, % at 10 µM; actives 0.51% (n = 310,000); AID 1511;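 active = activation above the mean of controls blocked by dofetilide plus 5 SD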;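 note: thallium influx through hERG after potassium depolarization seen as dye fluorescence rise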
Target sequence (Q12809 whole entry, looked up): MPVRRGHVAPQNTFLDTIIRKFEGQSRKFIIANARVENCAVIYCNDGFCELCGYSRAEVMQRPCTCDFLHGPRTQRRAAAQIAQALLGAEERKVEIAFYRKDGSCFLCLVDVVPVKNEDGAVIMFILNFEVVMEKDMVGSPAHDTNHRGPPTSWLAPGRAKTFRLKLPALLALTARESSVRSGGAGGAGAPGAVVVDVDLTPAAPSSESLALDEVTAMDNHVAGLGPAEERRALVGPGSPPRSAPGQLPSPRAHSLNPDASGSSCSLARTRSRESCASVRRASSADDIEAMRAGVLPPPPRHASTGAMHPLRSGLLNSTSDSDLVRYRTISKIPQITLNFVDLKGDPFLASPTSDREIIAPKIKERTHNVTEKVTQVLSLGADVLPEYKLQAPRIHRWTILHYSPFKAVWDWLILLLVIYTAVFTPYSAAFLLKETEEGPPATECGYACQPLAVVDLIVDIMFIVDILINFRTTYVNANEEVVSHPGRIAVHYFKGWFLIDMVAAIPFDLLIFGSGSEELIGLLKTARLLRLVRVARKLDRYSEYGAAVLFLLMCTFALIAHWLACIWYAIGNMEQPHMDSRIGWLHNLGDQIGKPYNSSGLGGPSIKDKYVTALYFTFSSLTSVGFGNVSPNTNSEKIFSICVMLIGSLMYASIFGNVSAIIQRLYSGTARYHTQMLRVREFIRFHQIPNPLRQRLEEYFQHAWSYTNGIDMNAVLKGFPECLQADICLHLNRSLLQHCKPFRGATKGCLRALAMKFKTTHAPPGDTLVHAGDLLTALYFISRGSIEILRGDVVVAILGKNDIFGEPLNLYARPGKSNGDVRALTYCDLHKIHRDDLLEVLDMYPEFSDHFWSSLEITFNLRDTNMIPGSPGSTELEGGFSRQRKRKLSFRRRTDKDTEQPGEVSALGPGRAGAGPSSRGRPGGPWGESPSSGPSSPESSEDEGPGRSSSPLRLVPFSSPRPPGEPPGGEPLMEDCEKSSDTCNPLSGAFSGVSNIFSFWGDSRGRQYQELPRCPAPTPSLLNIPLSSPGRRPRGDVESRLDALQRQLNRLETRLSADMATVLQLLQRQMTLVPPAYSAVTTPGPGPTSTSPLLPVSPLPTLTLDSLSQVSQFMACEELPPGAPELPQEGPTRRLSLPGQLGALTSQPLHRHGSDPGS
KCNK3 inh: human KCNK3 channel inhibition, primary screen; O14649; CHO-KCNK3 thallium flux, FluxOR fluorescence; stronger effect = lower value; B-score at 10 µM; actives 0.84% (n = 340,000); AID 602410;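 active = B-score under library mean minus 4 SD, starting fluorescence ratio at most library mean plus 5 SD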;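 note: more negative B-score means stronger inhibition of thallium flux through KCNK3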
* marks the source's active call; other numbers are inactive results; i = inactive; · = no result shown.

SMILES	Kir21 inh	KCNK9 inh	KCNQ1 inh	KCNQ1 act	hERG protect	KCNK3 inh
O=C(Cc1ccc(S(=O)(=O)N2CCOCC2)s1)N(Cc1ccccc1)c1ccccc1	-0.27	i	i	i	-17	i
CCCC(=O)C1=C(O)C(C(=O)OC)C(C)(C)CC1=Nc1cccc2ccccc12 (stereo unspecified)	-1.8	i	6*	i	-4	i
CCOc1ccccc1NC(=O)CC(O)(C(F)(F)F)C(F)(F)F	-0.02	i	6*	i	-10	i
CCn1nnc2cc(C(=O)NCCc3ccccc3F)ccc21	-1.3	i	i	i	-4	i
CNCCOc1ccccc1-c1ccccc1	-0.59	i	i	i	-2	i
COc1cccc(NC(=O)c2ccc3c(c2)OCO3)c1	0	i	i	i	-3	i
COc1ccc(/C=C2/Sc3ccc(C(=O)NCCCN4CCOCC4)cc3NC2=O)cc1OC	-1	i	i	i	-12	i
[O-][n+]1c2ccccc2c2n1CCN1CCOC21c1ccc(Cl)cc1 (stereo unspecified)	·	·	·	·	·	i
OC(CNCC(c1ccc(Cl)cc1Cl)c1c[nH]c2ccccc12)c1ccccc1 (stereo unspecified)	-0.4	i	i	i	40*	i
O=C(c1ccc(Cl)cc1[N+](=O)[O-])N(Cc1ccccc1)Cc1ccccc1	-0.58	i	i	i	-14	·
c1ccc(-c2csc3nnc(SCc4ccc5c(c4)OCO5)n23)cc1	-4.3*	i	i	i	-2	i
CCOC(=O)C1CCCN(C(=O)CNC(=O)c2ccc(Br)o2)C1 (stereo unspecified)	·	·	·	·	·	i
COC(C(=O)N/N=C(\C)c1ccc(O)cc1)c1ccccc1 (stereo unspecified)	0.36	i	i	i	5.1*	i
OCCN1CCN(CC(O)COc2ccc(C34CC5CC(CC(C5)C3)C4)cc2)CC1 (stereo unspecified)	-4.4*	i	i	i	-21	i
Cc1cc(C)c2cc(C#N)c(N3CCCN(C(=S)NCCCN(C)C)CC3)nc2c1	-6.6*	i	i	i	-13	i
Cc1ccc(NC(=S)NCC(C)CSc2ccc(Cl)cc2)cc1 (stereo unspecified)	1.6	i	8*	i	-10	i
Oc1c(Br)cc(Br)cc1C=NCc1ccccc1	-1.2	i	i	22*	-19	i
CSc1ccccc1NC(=O)C1=CC(c2cccs2)=NS(=O)(=O)N1C	2.3	i	i	i	-12	i
CCOC(=O)C(NC(=O)c1ccccc1)=C(C)C	-1.4	i	i	i	5.4*	i
N#CC(C#N)=C(Nc1ccc(F)cc1)SCc1cccc(Br)c1	-3.2	i	7*	i	-21	i
Cc1sc2ncnc(N3CCC(C(=O)N(C)CC(=O)Nc4ccc(Cl)c(C(F)(F)F)c4)CC3)c2c1C	1.4	i	9*	i	-14	i
O=c1oc2ccccc2c(Cl)c1CN1CCCCC1	-0.12	i	i	15*	1	i
CC(C)C[C@H](NC(=O)c1nc[nH]c1C(=O)NCC(=O)OC(C)(C)C)C(=O)OCc1ccccc1	0.21	i	i	i	-8	i
Cc1cccc(-n2cc(-c3ccc([N+](=O)[O-])cc3)[nH]c2=S)c1	1.7	i	i	i	-4	i
C(#CCN1CCCC1)CC(c1ccccc1)c1ccccc1	-10*	i	i	i	-15	i
SMILES	Kir21 inh	KCNK9 inh	KCNQ1 inh	KCNQ1 act	hERG protect	KCNK3 inh
O=C(Nc1ccccc1)Nc1cccc2ccccc12	-0.06	i	i	i	-7	i
C/C(=N\NC(=O)c1ccc(OC2CCCC2)cc1)c1ccc(O)cc1	0.26	i	i	i	-7	i
O=C(NC(Cc1ccccc1)C(=O)O)/C(=C/c1cccc([N+](=O)[O-])c1)NC(=O)c1cccc(Br)c1 (stereo unspecified)	-1.3	i	i	i	-8	i
Cc1cc(SCC(=O)NCCC2=CCCCC2)nc2ccccc12	-16*	i	i	i	-11	i
CCn1c(SCC(=O)NC2CCCCC2)nnc1C(C)NC(=O)c1ccccc1F (stereo unspecified)	0.59	i	i	i	-4	i
CC(=O)Nc1ccc(NC(=O)CSc2n[nH]c(-c3cccs3)n2)cc1	-0.91	i	i	i	-7	i
Cc1ccc(OCC(=O)Nc2oc(-c3ccccc3)c(-c3ccccc3)c2C#N)cc1	0.36	i	6*	i	-4	i
O=C(NNC(=O)c1cc(-c2ccncc2)nc2ccccc12)Nc1ccc(F)cc1	1.1	i	i	i	-8	i
Nc1ccc(S(=O)(=O)N2CCCc3ccccc32)cc1	-5.7*	i	i	i	-5	i
Cc1ccc(OCC(O)Cn2c(=N)n(CCN3CCCCC3)c3ccccc32)cc1 (stereo unspecified)	-4.3*	i	i	i	-19	i
C=CCn1c(Br)nc2c1c(=O)n(C)c(=O)n2C	2	i	i	i	-7	i
Cc1ccc(S(=O)(=O)NC(CC(C)C)C(=O)Oc2ccc3c4c(c(=O)oc3c2)CCC4)cc1 (stereo unspecified)	-0.15	i	6*	i	-7	i
CCN(CC(=O)Nc1ccccc1OC)C(=O)c1cc(-c2ccccc2)nn1-c1ccccc1	-0.35	i	7*	i	-21	i
CCN(Cc1ccncc1)C(=O)c1cc(Br)cc(Br)c1O	-0.21	i	i	i	-10	i
O=C(Nc1ccc(Cl)c(Cl)c1)c1ccc(Cl)c(Cl)c1	-0.45	i	7*	i	-7	i
Cc1onc(-c2ccccc2)c1C(=O)NC(=S)Nc1sc2c(c1C#N)CCC(C)C2 (stereo unspecified)	-0.03	i	i	21*	15*	i
CCOC(=O)CSc1nc2ccccc2c(=O)n1CC(C)C	-3	i	i	i	-7	i
Cc1ccc(OCC(=O)Oc2ccc(C)c(C)c2)cc1	-0.49	i	i	i	-12	i
COc1ccc(CN(C)C(=O)CCN2C(=O)c3ccccc3C2=O)c(OC)c1OC	1.3	i	i	i	-1	i
Cc1cccc(OCC(O)CN2CCc3ccccc3C2)c1 (stereo unspecified)	-8.8*	i	i	i	-11	i
COc1cccc(NC(=O)COC(=O)CCC2CCCC2)c1	·	·	·	·	·	i
N#C/C(=C/c1ccc(N2CCCCC2)cc1)c1cccc(F)c1	-1.4	i	i	i	-10	i

Source: PubChem (Johns Hopkins Ion Channel Center)
